# From publication PMC5595133 (Theranostics, 2017)
# How the values were obtained:
# B16 cells = experiment: Cell cycle assay by flow cytometry; format: cell-based, mouse; conditions: 50 nM (calculated by free DM1), 12 h
# MCF-7 cells = experiment: Cell cycle assay by flow cytometry; format: cell-based, human; conditions: 50 nM (calculated by free DM1), 12 h
# HUVEC cells = experiment: Cell cycle assay by flow cytometry; format: cell-based, human; conditions: 50 nM (calculated by free DM1), 12 h
# [1] = In vivo safety examination; set-up: species or system C57BL/6 mice
# Procedure, shortened: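 This used the B16 s.c. model in C57BL/6 mice with tail-vein dosing in saline. Body weight was recorded every other day. On day 25 after implantation, 500 μL of blood was taken without heparin and centrifuged (4000 rpm, 5 min); ALT and AST were measured in serum. 20 μL of peripheral blood went for WBC, RBC and platelet counts by autoanalyzer. Heart, liver, spleen, kidney and lung were formalin-fixed, paraffin-embedded, cut at 5 μm and H&E-stained for light microscopy.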
smiles,measurement,setting,value
"COc1cc2cc(c1Cl)N(C)C(=O)C[C@H](OC(=O)[C@H](C)N(C)C(=O)CCS)[C@]1(C)O[C@H]1[C@H](C)[C@@H]1C[C@@](O)(NC(=O)O1)[C@H](OC)/C=C/C=C(\C)C2 [DM1, Maytansinoid DM1]",percentage of cells in G2/M phase,B16 cells,58.26%
same,percentage of cells in G2/M phase,MCF-7 cells,57.18%
same,percentage of cells in G2/M phase,HUVEC cells,42.23%
same,body weight change versus saline,"[1]; B16 tumor-bearing C57BL/6 mice, 400 μg/kg DM1 i.v. every other day x5, n=6",significant body weight loss
same,"H&E histology of major organs (heart, liver, spleen, lung, kidney)","[1]; end of test, 200×",severer organic damages
same,count of white blood cells (WBC),"[1]; peripheral blood at the end of test, n=6, compared with the normal value",decreased the count
same,"liver function, circulating ALT and AST","[1]; serum on day 25, n=6",obvious hepatic cytolysis
